Experimental data: ChEMBL document CHEMBL2311478, “Macrolactonolides: a novel class of anti-inflammatory compounds” (Bioorg Med Chem, 2013)
≈ marks a conversion by molar mass, not a printed value. Calls of active or inactive are those of the source. No cut-off for these calls is given here.

Tests used:
Enterococcus faecalis = assay: Antibacterial activity against Enterococcus faecalis ATCC 29213 by broth microdilution method; assay type: functional
Outline: (§1)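 CLSI broth microdilution with double dilutions in 96-well plates. For streptococci, 5% horse serum replaced lysed blood in the medium. Inocula were grown on Columbia agar with 5% sheep blood for streptococci, Mueller–Hinton chocolate agar for H. influenzae, and Mueller–Hinton agar for staphylococci. Read-out is MIC in mg/L.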

Streptococcus pyogenes = assay: Antibacterial activity against erythromycin susceptible Streptococcus pyogenes 3565 by broth microdilution method; assay type: functional; outline: as §1
Staphylococcus aureus [1] = assay: Antibacterial activity against efflux mediated macrolide-resistant Staphylococcus aureus PK1 by broth microdilution method; assay type: functional
Outline: (§2)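 MICs by CLSI broth microdilution with double dilutions, except that Streptococcus medium used 5% horse serum in place of lysed blood. Bacteria were pre-grown on Columbia agar with 5% sheep blood (streptococci) or Mueller–Hinton agar (staphylococci).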

Staphylococcus aureus [2] = assay: Antibacterial activity against constitutive-resistant to macrolide, licosamide and streptogramin Staphylococcus aureus PK2 by broth microdilution method; assay type: functional; outline: as §2
Staphylococcus aureus [3] = assay: Antibacterial activity against inducible-resistant to macrolide, licosamide and streptogramin Staphylococcus aureus 90265/97 by broth microdilution method; assay type: functional; outline: as §2
Staphylococcus aureus [4] = assay: Antibacterial activity against Staphylococcus aureus ATCC 13709 by broth microdilution method; assay type: functional; outline: as §1
Rattus norvegicus [5] = assay: Antiinflammatory activity against ovalbumin-induced airway allergic Brown-Norway rat model assessed as decrease of eosinophil peroxidase activity in bronchoalveolar lavage fluid at 32 mg/kg administered intranasally as dry powder measured on day 29 after ovalbumin challenge; assay type: functional, Lung; set-up: scale not given: the % may be the effect or the level left
Rattus norvegicus [6] = assay: Antiinflammatory activity against ovalbumin-induced airway allergic Brown-Norway rat model assessed as decrease of eosinophils in bronchoalveolar lavage fluid at 32 mg/kg administered intranasally as dry powder measured on day 29 after ovalbumin challenge (reference value: 53.1%); assay type: functional, Lung; set-up: scale not given: the % may be the effect or the level left
[7] = Half life in Balb/c mouse lung at 2 mg/kg, administered intranasally; assay type: ADME, organism-based; set-up: dose 2 mg/kg; details: inhaled or intranasal
Outline: (§3)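 Male Balb/c mice (21–25 g) dosed intranasally with freshly prepared formulation in 1% DMSO plus 0.125% CMC. Terminal bleeding and lung collection from 5 min to 72 h. K2EDTA blood taken as blood aliquots or spun for plasma. Lung homogenised 1:5 in water. Samples were protein-precipitated with acetonitrile/methanol (2:1) plus roxithromycin internal standard and quantified by LC–MS/MS. LLOQ 0.5 ng/mL (blood/plasma) and 2.5 ng/mL (lung).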

[8] = AUC (0 to infinity) in Balb/c mouse plasma at 2 mg/kg, administered intranasally; assay type: ADME, organism-based; set-up: time infinity, route nasal, dose 2 mg/kg; details: inhaled or intranasal; outline: as §3
PBMC [9] = assay: Antiinflammatory activity in human PBMC assessed as inhibition of PHA-induced IL-3 production after 48 hrs; assay type: functional, cell-based
Outline: (§4)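 Thawed cryopreserved human PBMCs were preincubated 1 h at 37 °C, 5% CO2, then exposed to test compound for 1 h before LPS, anti-CD3 or PHA stimulation. Supernatants were collected at 6, 24 or 48 h according to each cytokine's peak, and cytokines quantified by Luminex multiplex bead assay. 10-point titration starting at 20 µM, in duplicate, with constant DMSO. Parallel Alamar Blue cytotoxicity check under 48 h PHA.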

PBMC [10] = assay: Antiinflammatory activity in human PBMC assessed as inhibition of PHA-induced IL-2 production after 48 hrs; assay type: functional, cell-based; outline: as §4
PBMC [11] = assay: Antiinflammatory activity in human PBMC assessed as inhibition of PHA-induced MCP-1 production after 24 hrs; assay type: functional, cell-based; outline: as §4
PBMC [12] = assay: Antiinflammatory activity in human PBMC assessed as inhibition of PHA-induced IL-4 production after 24 hrs; assay type: functional, cell-based; outline: as §4
PBMC [13] = assay: Antiinflammatory activity in human PBMC assessed as inhibition of PHA-induced MIP1alpha production after 6 hrs; assay type: functional, cell-based; outline: as §4
PBMC [14] = assay: Antiinflammatory activity in human PBMC assessed as inhibition of PHA-induced IL-8 production after 6 hrs; assay type: functional, cell-based; outline: as §4
PBMC [15] = assay: Antiinflammatory activity in human PBMC assessed as inhibition of PHA-induced TNFalpha production after 6 hrs; assay type: functional, cell-based; outline: as §4
PBMC [16] = assay: Antiinflammatory activity in human PBMC assessed as inhibition of LPS-induced IL-6 production after 6 hrs; assay type: functional, cell-based; outline: as §4
Glucocorticoid receptor = biological target: T1, Glucocorticoid receptor (Homo sapiens, UniProt P04150); assay: Displacement of [3H]-dexamethasone human glucocorticoid receptor alpha expressed in 293 MSR cells after 60 mins by scintillation counting; assay type: cell-based
T1 sequence (P04150 whole entry): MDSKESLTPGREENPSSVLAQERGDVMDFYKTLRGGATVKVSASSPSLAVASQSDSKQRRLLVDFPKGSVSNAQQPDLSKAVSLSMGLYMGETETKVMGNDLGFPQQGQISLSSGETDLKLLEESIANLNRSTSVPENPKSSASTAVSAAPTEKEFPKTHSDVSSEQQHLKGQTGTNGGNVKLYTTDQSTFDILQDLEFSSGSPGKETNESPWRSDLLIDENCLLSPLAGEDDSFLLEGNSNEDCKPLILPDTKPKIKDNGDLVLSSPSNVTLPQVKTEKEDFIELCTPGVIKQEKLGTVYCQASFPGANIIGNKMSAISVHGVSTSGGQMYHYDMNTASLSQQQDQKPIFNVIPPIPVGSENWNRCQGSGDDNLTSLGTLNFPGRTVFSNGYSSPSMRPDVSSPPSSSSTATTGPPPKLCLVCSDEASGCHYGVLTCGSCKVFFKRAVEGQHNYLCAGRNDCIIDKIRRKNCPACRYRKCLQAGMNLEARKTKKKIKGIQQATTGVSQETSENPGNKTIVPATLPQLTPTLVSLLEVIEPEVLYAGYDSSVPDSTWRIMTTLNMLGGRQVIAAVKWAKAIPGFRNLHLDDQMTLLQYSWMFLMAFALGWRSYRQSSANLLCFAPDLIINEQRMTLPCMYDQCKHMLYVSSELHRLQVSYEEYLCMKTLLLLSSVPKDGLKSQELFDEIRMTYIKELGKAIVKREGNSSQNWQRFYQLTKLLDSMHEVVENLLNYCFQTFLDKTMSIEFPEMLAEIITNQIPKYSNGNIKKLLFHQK

PBMC [17] = assay: Antiinflammatory activity in human PBMC assessed as inhibition of LPS-induced IL-1beta production after 6 hrs; assay type: functional, cell-based; outline: as §4
Rattus norvegicus [18] = assay: Antiinflammatory activity against ovalbumin-induced airway allergic Brown-Norway rat model assessed as decrease of neutrophils in bronchoalveolar lavage fluid at 32 mg/kg administered intranasally as dry powder measured on day 29 after ovalbumin challenge; assay type: functional, organism-based; set-up: dose 32 mg/kg
Outline: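 Brown-Norway rats sensitised by OVA injection on day 1, boosted on days 14 and 20. Treatment with 32 mg/kg or air control on day 27, followed 1 h later by 60 min OVA inhalation challenge. BAL cells differentiated about 48 h post-challenge (day 29). Comparison was against a sensitised, challenged, untreated group. Mean + SD, n = 10, Dunnett test.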

[19] = Tmax in Balb/c mouse lung at 2 mg/kg, administered intranasally; assay type: ADME, organism-based; set-up: dose 2 mg/kg; details: inhaled or intranasal; outline: as §3
[20] = Tmax in Balb/c mouse blood at 2 mg/kg, administered intranasally; assay type: ADME, organism-based; set-up: dose 2 mg/kg; details: whole blood, inhaled or intranasal; outline: as §3
[21] = AUC (0 to infinity) in Balb/c mouse blood at 2 mg/kg, administered intranasally; assay type: ADME, organism-based; set-up: time infinity, dose 2 mg/kg, route nasal; details: whole blood, inhaled or intranasal; outline: as §3
[22] = Half life in Balb/c mouse blood at 2 mg/kg, administered intranasally; assay type: ADME, organism-based; set-up: dose 2 mg/kg; details: whole blood, inhaled or intranasal; outline: as §3
[23] = Ratio of drug AUC lung to blood in Balb/c mouse at 2 mg/kg, administered intranasally; details: lung and blood, inhaled or intranasal

Structure (SMILES): CC[C@H]1OC(=O)[C@H](C)[C@@H](O[C@H]2C[C@@](C)(OC)[C@@H](O)[C@H](C)O2)[C@H](C)[C@@H](O[C@@H]2O[C@H](C)C[C@H](N(C)C)[C@H]2O)[C@](C)(O)C[C@@H](C)CN(CCCNC(=O)[C@H]2[C@H](C)C[C@H]3[C@@H]4CCC5=CC(=O)C=C[C@]5(C)[C@@]4(F)[C@@H](O)C[C@@]32C)[C@H](C)[C@@H](O)[C@]1(C)O
- MIC (Enterococcus faecalis): 64 µg/mL (≈ 56.3 µM)
- MIC (Streptococcus pyogenes): 0.25 µg/mL (≈ 0.22 µM)
- MIC (Staphylococcus aureus [1]): > 64 µg/mL
- MIC (Staphylococcus aureus [2]): > 64 µg/mL
- MIC (Staphylococcus aureus [3]): > 64 µg/mL
- MIC (Staphylococcus aureus [4]): 8 µg/mL (≈ 7.04 µM)
- Activity (Rattus norvegicus [5]): 50%
- Activity (Rattus norvegicus [6]): 43.6%
- half-life [7]: 1200 min
- AUC(0-inf) [8]: 181 ng·h/mL
- EC50 (PBMC [9]): 1.27 µM
- EC50 (PBMC [10]): > 20 µM
- EC50 (PBMC [11]): 19 µM
- EC50 (PBMC [12]): 0.21 µM
- EC50 (PBMC [13]): 2.63 µM
- EC50 (PBMC [14]): 3.05 µM
- EC50 (PBMC [15]): 1.33 µM
- EC50 (PBMC [16]): > 20 µM
- EC50 (Glucocorticoid receptor): 0.43 µM
- EC50 (PBMC [17]): > 20 µM
- Activity (Rattus norvegicus [18]): Active
- Tmax [19]: 4.8 min
- Tmax [20]: 15 min
- AUC(0-inf) [21]: 181 ng·h/mL
- half-life [22]: 54 min
- lung-to-blood AUC ratio [23]: 53
